Screens (PubChem BioAssay)
TRPC4 PAM = positive allosteric modulators of TRPC4, primary screen, cell-based, mouse TRPC4beta, HEK293 mu-opioid, Fluo-4 calcium; Short transient receptor potential channel 4 (Mus musculus), Q9QUQ5; DAMGO EC20, Fluo-4 Ca2+ flux; active compounds read high; B-score at 10 µM; 310,000 tested, 0.42% active; AID 2227, 2009;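 active means B-score of calcium response area above 5 SD of library B-scores, with initial fluorescence ratio within 5 SD of library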;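 further: B-score of integrated fluorescence ratio over time as area under calcium response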
TRPC6 act = mouse TRPC6 channel activators, primary screen, cell-based, HEK293, membrane potential dye; Short transient receptor potential channel 6 (Mus musculus), Q61143; HEK293-TRPC6 membrane potential dye fluorescence; active compounds read high; B-score at 10 µM; 310,000 tested, 0.13% active; AID 2550, 2010;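 active means B-score of the integrated fluorescence ratio above library mean plus 3 SD, and starting fluorescence ratio within library mean plus 5 SD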;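 further: higher score means more depolarization so channel activation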
TRPC6 inhibitor = mouse TRPC6 channel inhibitors, primary screen, cell-based, HEK293, membrane potential dye; ACh-evoked depolarization; active compounds read low; B-score at 10 µM; 310,000 tested, 1.1% active; AID 2553, 2010;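 active means B-score under library mean minus 3 SD, initial fluorescence not abnormally high, positive integrated signal ratio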;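 further: B-score derived from integrated fluorescence ratio over the kinetic read; more negative B-score means stronger inhibition of depolarization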
TRPC4 agonist = activators of mouse TRPC4 channel, primary screen, Fluo4 calcium, HEK293 TRPC4beta/mu-opioid cells; Fluo4 calcium fluorescence; active compounds read high; B-score at 10 µM; 310,000 tested, 0.49% active; AID 2237, 2010;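 active means B-score above 5 SD of library B-scores, and initial fluorescence ratio not above library mean plus 5 SD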;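 further: positive B-score marks a calcium rise read as TRPC4 activation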
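Assay system: HEK293 stable line with TRPC4beta plus mu-opioid receptor. Times: dye 45 min RT, read 110 s. Measured by: kinetic Fluo4 calcium fluorescence. Measure: B score of integrated ratio. Controls: assay buffer as low control, maximal DAMGO as high control.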
TRPC4 inh = inhibitors of mouse TRPC4 channel, primary screen, Fluo4 calcium, HEK293 TRPC4beta/mu-opioid cells; B-score at 10 µM; DAMGO-evoked Fluo4 calcium flux; active compounds read low; 300,000 tested, 0.39% active; Short transient receptor potential channel 4 (Mus musculus), Q9QUQ5;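 active means B-score over 3 SD under the library average, no early fluorescence shift, positive overall ratio signal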
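Assay system – HEK293 line stably carrying TRPC4beta and mu-opioid receptor · Doses – single dose · Detection – Fluo4 calcium-dye fluorescence, kinetic read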
* = called active by the depositor; i = inactive. Sampled rows, rich in hits. Any-hit rate of the full collection: about 2.3%.

SMILES | TRPC4 PAM | TRPC6 act | TRPC6 inhibitor | TRPC4 agonist | TRPC4 inh
O=C(CSc1nc(-c2ccccc2)c(-c2ccccc2)o1)NCCCO | i | i | i | i | i
COc1ccc(C(=O)N/C(=C\c2ccccc2)C(=O)Nc2ccc(C(=O)NCC(=O)O)cc2)cc1 | i | i | i | i | i
Cc1ccc(OCc2cc(C(=O)N(C)CCc3nc4ccccc4[nH]3)no2)cc1C | i | i | i | i | -6*
Cc1ccc(-c2cc(C(=O)Nc3nccs3)c3ccccc3n2)o1 | i | i | i | i | -7*
CCCCN(CC)CCCNC(=O)Cn1nc(Cc2cccnc2)c2ccccc2c1=O | i | i | i | 134* | i
CC(COc1ccccc1Cc1ccccc1)N1CCCCC1 (configuration not stated) | i | 12* | i | 67* | i
Cc1noc(C)c1S(=O)(=O)N1CCC(C(=O)NCCCN2CC(C)CC(C)C2)CC1 (configuration not stated) | i | i | i | 111* | i
Cc1nn(-c2ccccc2)c(C)c1/C=N/Nc1nc2ccccc2[nH]1 | i | i | i | i | i
CCOC(=O)C1CCN(C(=O)c2cc(COc3ccc(OC)c4ccccc34)on2)CC1 | i | i | i | i | i
O=C1c2ccccc2S(=O)(=O)c2cc(C(=O)N(c3ccccn3)c3ccccn3)ccc21 | i | i | i | 135* | i
COCC(=O)N1CCC(n2nccc2NC(=O)CCOc2ccccc2)CC1 | i | i | i | i | i
Cc1cccnc1CN1CCN(Cc2nc(C(c3ccccc3)c3ccccc3)no2)CC1 | i | i | i | i | i
CC(C)(C)C(=O)NC(=S)NNC(=O)c1ccc(-c2ccccc2)cc1 | i | i | i | 277* | i
O=C(O)CN1C(=O)C2C3C=CC(C3)C2C1=O (configuration not stated) | i | i | i | i | i
Cc1oc(-c2ccc(Cl)cc2)nc1CS(=O)CC(=O)NCCCN1CC(C)CC(C)C1 (configuration not stated) | i | i | i | 54* | i
Cc1nn(-c2cccc(Cl)c2)c2nc(C(F)(F)F)[nH]c(=O)c12 | i | i | i | i | -8*
O=c1c2ccccc2nc(COc2ccccc2)n1/N=C/c1cc([N+](=O)[O-])ccc1O | 27* | i | i | i | i
CC(C)Cn1c(O)c(N=NC(=O)c2cccc(S(=O)(=O)N3CCCCC3)c2)c2ccccc21 | 17* | i | i | i | i
O=C(CSc1nnc(Cc2ccccc2)c(=O)[nH]1)Nc1ccccc1 | i | i | i | i | i
CCOC(=O)C1(Cc2ccccc2)CCN(Cc2ccc(C)s2)CC1 | i | i | i | i | -8*
C=CCN1C(=O)c2ccc(C(=O)N(C)CC(=O)Nc3ccccc3Br)cc2C1=O | i | i | i | i | i
Cc1ccc(S(=O)(=O)n2cccc2C)cc1 | i | i | i | i | i
COc1ccccc1NC(=O)CC1COc2ccccc2O1 (configuration not stated) | i | i | i | i | i
Clc1ccc(OCCCN2CCCC2)cc1Cl | 11* | i | i | i | i
N#CCCN(C(=O)COC(=O)Cc1ccc(Br)cc1)c1ccccc1 | i | i | i | i | i
